Experimental data from ChEMBL document CHEMBL1140343, “3-Alkylamino-4H-1,2,4-benzothiadiazine 1,1-dioxides as ATP-sensitive potassium channel openers: effect of 6,7-disubstitution on potency and tissue selectivity” (J Med Chem, 2005).

What was measured:
Rattus norvegicus [1] = species: Rattus norvegicus; assay: Percent residual insulin release in rat pancreatic islets upon incubation with the compound (10 uM) at 37 degree C for 90 mins; type: functional
Procedure, shortened: (§1)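 Islets isolated by collagenase digestion from fed Wistar rats (180–220 g); groups of 10 preincubated 30 min at 37 °C in bicarbonate-buffered salt medium with 2.8 mM glucose and 0.5% albumin, gassed O2/CO2 95:5. Then incubated 90 min at 37 °C with 16.7 mM glucose plus drug. Insulin measured by radioimmunoassay; release expressed as % of drug-free 16.7 mM glucose control. IC50 estimated.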

Rattus norvegicus [2] = species: Rattus norvegicus; assay: Percent residual insulin release in rat pancreatic islets upon incubation with the compound (1 uM) at 37 degree C for 90 mins; type: functional; procedure, shortened: as §1
Rattus norvegicus [3] = species: Rattus norvegicus; assay: Ratio of EC50 required to relax KCl induced rat aorta ring contractions to that of IC50 required to inhibit insulin release in rat pancreatic islets; type: functional
Rattus norvegicus [4] = species: Rattus norvegicus; assay: Concentration required to inhibit insulin release in rat pancreatic islets by 50% upon incubation with the compound at 37 degree C for 90 mins; type: functional, organism-based; details: 1.5 h; procedure, shortened: as §1
Rattus norvegicus [5] = species: Rattus norvegicus; assay: Percent residual insulin release in rat pancreatic islets upon incubation with the compound (0.1 uM) at 37 degree C for 90 mins; type: functional; procedure, shortened: as §1
Rattus norvegicus [6] = species: Rattus norvegicus; assay: Concentration required to relax KCl induced rat aorta ring contractions by 50% upon incubation with the compound at 37 degree C for 90 mins; type: functional, organism-based; details: 1.5 h
Procedure, shortened: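 Endothelium-denuded transverse aortic rings (3–4 mm) from fed Wistar rats (180–220 g); isometric tension recorded by force transducer. After 60 min equilibration, rings contracted with 30 mM KCl; at stable tension, drug added cumulatively until maximal relaxation or 0.3 mM. Relaxation expressed as % of KCl contraction; EC50 taken from dose–response curves; mean ± SEM (n).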

Rattus norvegicus [7] = species: Rattus norvegicus; assay: Percent residual insulin release in rat pancreatic islets upon incubation with the compound (50 uM) at 37 degree C for 90 mins; type: functional; procedure, shortened: as §1

Row | SMILES | Release (Rattus norvegicus [1]) | Release (Rattus norvegicus [2]) | Selectivity (Rattus norvegicus [3]) | IC50 (Rattus norvegicus [4]) | Release (Rattus norvegicus [5]) | EC50 (Rattus norvegicus [6]) | Release (Rattus norvegicus [7])
1 | CC(C)NC1=NS(=O)(=O)c2cc(Cl)ccc2N1 | 4.9% | 36.2% | 49.7 | 730 nM | 90.4% |  | 
2 | CC(C)NC1=NS(=O)(=O)c2cc(F)ccc2N1 | 3.7% | 47.3% | 56.7 | 760 nM | 96.9% | 43100 nM | 
3 | O=S1(=O)N=C(NC2CCC2)Nc2cc(Cl)c(F)cc21 | 12.8% | 15.3% | 173.5 | 230 nM | 74.5% | 39900 nM | 
4 | O=S1(=O)NC(NC2CCC2)=Nc2cc(Cl)c(Br)cc21 | 9.5% | 57.2% | 5.5 | 1210 nM |  | 6600 nM | 
5 | O=S1(=O)NC(NC2CC2)=Nc2cc(Cl)c(Cl)cc21 | 17.6% | 92.5% | >9 | 3340 nM |  | > 30000 nM | 
6 | O=S1(=O)NC(NC2CCC2)=Nc2cc(Cl)c(Cl)cc21 | 8.4% | 58.1% | 10.1 | 1250 nM |  | 12600 nM | 
7 | CCCNC1=NS(=O)(=O)c2cc(Cl)c(Cl)cc2N1 | 9.9% | 60.2% | 3.4 | 1370 nM |  | 4700 nM | 
8 | C=CCNC1=Nc2cc(Cl)c(Cl)cc2S(=O)(=O)N1 | 13.5% | 68.5% | 0.63 | 1890 nM |  | 1200 nM | 
9 | COc1ccc2c(c1)S(=O)(=O)NC(NC(C)C)=N2 | 8.5% | 67.6% | 156.6 | 1750 nM |  |  | 
10 | CCNC1=NS(=O)(=O)c2cc(OC)c(Cl)cc2N1 | 7.2% | 38% | 16.9 | 480 nM | 85.3% | 8100 nM | 
11 | CC(C)NC1=NS(=O)(=O)c2cc(F)c(NC(C)C)cc2N1 |  |  |  |  |  | > 200000 nM | 70.1%
12 | CC(C)CNC1=NS(=O)(=O)c2cc(F)c(F)cc2N1 | 42.3% | 86.9% | >5.3 | 5680 nM |  | > 30000 nM | 
13 | COc1cc2c(cc1Cl)NC(NC1CCC1)=NS2(=O)=O | 9.2% | 38.1% | 45.9 | 510 nM | 90% | 23400 nM | 
14 | CC(C)NC1=NS(=O)(=O)c2cc(F)c(Cl)cc2N1 | 7% | 5.7% | 259.4 | 160 nM | 64.4% | 41500 nM | 
15 | CCCNC1=NS(=O)(=O)c2cc(F)c(Cl)cc2N1 | 7.5% | 37.6% | 87.1 | 520 nM | 92% | 45300 nM | 
16 | CCCNC1=NS(=O)(=O)c2cc(F)c(NCCC)cc2N1 |  |  |  |  |  |  | 104.1%
17 | COc1cc2c(cc1Cl)NC(NC(C)C)=NS2(=O)=O | 7.7% | 20.6% | 154.2 | 240 nM | 73.8% | 37000 nM | 
18 | CC(C)NC1=NS(=O)(=O)c2cc(Br)ccc2N1 | 8.1% | 34.9% | 10.2 | 470 nM | 91% | 4800 nM | 
19 | CCNC1=NS(=O)(=O)c2cc(Cl)c(Cl)cc2N1 | 9.1% | 8.5% | 4 | 250 nM | 83.4% | 1000 nM | 
20 | CC(C)NC1=NS(=O)(=O)c2cc(Br)c(Cl)cc2N1 | 7.5% | 25.7% | 21.5 | 260 nM | 73.3% | 5600 nM | 
21 | CC(C)NC1=NS(=O)(=O)c2cc(Cl)c(Cl)cc2N1 | 6.3% | 13.2% | 8.2 | 280 nM | 84.9% | 2300 nM | 
22 | CCNC1=NS(=O)(=O)c2cc(F)c(Cl)cc2N1 | 12.7% | 7.3% | 212 | 200 nM | 73.1% | 42400 nM | 
23 | O=S1(=O)N=C(NC2CCC2)Nc2cc(NC3CCC3)c(F)cc21 |  |  |  |  |  |  | 88.6%
24 | CCCCCCNC1=NS(=O)(=O)c2cc(Cl)c(Cl)cc2N1 | 95.2% |  |  |  |  | > 300000 nM | 
25 | CCNC1=NS(=O)(=O)c2cc(Br)c(Cl)cc2N1 | 7.9% | 19.7% | 12.2 | 270 nM | 79.5% | 3300 nM | 
26 | CCNC1=NS(=O)(=O)c2cc(F)c(F)cc2N1 | 10.5% | 22% | 180.3 | 370 nM | 94.5% | 66700 nM | 
27 | CC(C)NC1=NS(=O)(=O)c2cc(F)c(F)cc2N1 | 6.1% | 22.9% | 341.3 | 300 nM | 81.6% | 102000 nM | 
28 | CC1=Nc2ccc(Cl)cc2S(=O)(=O)N1 [DIAZOXIDE] | 73.9% | 87.5% | 1 |  |  |  | 
